Data reported in ChEMBL document CHEMBL1127455, “8-Azaxanthine derivatives as antagonists of adenosine receptors” (J Med Chem, 1994).

Tests used:
Adenosine receptor A1 [1] = biological target: T1, Adenosine receptor A1 (Bos taurus, UniProt P28190); assay: Affinity to A1 adenosine receptor was measured by the displacement of […] in bovine brain cortical membrane; type: cell membranes
T1 sequence (P28190 whole entry): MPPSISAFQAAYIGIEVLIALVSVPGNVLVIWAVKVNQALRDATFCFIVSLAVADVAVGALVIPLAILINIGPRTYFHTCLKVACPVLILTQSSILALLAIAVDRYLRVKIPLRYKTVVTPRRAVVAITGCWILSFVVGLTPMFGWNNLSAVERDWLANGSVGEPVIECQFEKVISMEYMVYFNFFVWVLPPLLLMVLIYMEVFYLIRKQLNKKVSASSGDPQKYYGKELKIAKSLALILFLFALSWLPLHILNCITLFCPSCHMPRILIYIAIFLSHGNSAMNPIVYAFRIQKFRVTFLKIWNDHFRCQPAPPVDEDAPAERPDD
In short: (§1)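 Bovine cerebral cortex was homogenized in ice-cold 0.32 M sucrose with protease inhibitors and spun at 1000g, then 48000g, at 4 °C. The pellet was treated with adenosine deaminase (2 units/mL) at 37 °C for 60 min. Membranes (0.2-0.3 mg protein) were incubated in triplicate with about 1.2 nM [³H]CHA in Tris-HCl pH 7.7 with MgCl₂ at 25 °C for 45 min. Nonspecific binding was defined with 50 μM R-PIA. Binding was ended by GF/C filtration. Compounds were added in DMSO (2% solvent), up to 30 μM. IC50 was read from semilog plots, and Ki was derived using Kd 10.5 nM.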

[2] = biological target: Adenosine receptor A2a (Bos taurus); assay: Affinity to A2 adenosine receptor was measured by the displacement of [3H]-CGS- 21680 in bovine brain striatal membrane
Bos taurus = species: Bos taurus; assay: Ratio between the Ki values of A2 and A1 receptors
Adenosine receptor A1 [3] = biological target: T1, Adenosine receptor A1; assay: Affinity for A1 adenosine receptor by displacement of […] in bovine brain cortical membrane; d= Inactive at highest tested concentration 30 uM; type: tissue-based; in short: as §1
[4] = tested on: Adenosine A2 receptor (Bos taurus); assay: Displacement of [3H]-CGS- 21680 from A2 adenosine receptor in bovine brain striatal membrane at […]; conditions: Striatum

SMILES	Ki (Adenosine receptor A1 [1]) [µM]	Ki [2] [µM]	Ratio (Bos taurus)	Ki (Adenosine receptor A1 [3])	inhibition [4] [%]
CCCn1c(=O)c2nn(-c3ccc(Cl)cc3N)nc2n(CCC)c1=O	1.5				
CCCn1c(=O)c2c(nnn2-c2ccc(Cl)cc2N)n(CCC)c1=O	44				
Cn1c(=O)c2nn(C3CCCCC3)nc2n(C)c1=O	36	250	6.9		
Cn1c(=O)c2nn[nH]c2n(C)c1=O				Not Active	
Cn1nc2c(=O)n(C)c(=O)n(C)c2n1		52.8		Not Active	
CCCn1c(=O)c2c(nnn2C2CCCCC2O)n(CCC)c1=O (centres undefined)	1.8	13.5	7.5		
CCCn1c(=O)c2nn(C3CCCC3)nc2n(CCC)c1=O	1.3	13	10		
Cn1c(=O)c2nn(C3CCCCC3O)nc2n(C)c1=O (centres undefined)				Not Active	
Cn1c(=O)c2c(nnn2-c2ccc(Cl)cc2N)n(C)c1=O	14				
Cn1c(=O)c2c(ncn2C)n(C)c1=O [CAFFEINE]	29				
CCCn1c(=O)c2nn(C3CCCCC3O)nc2n(CCC)c1=O (centres undefined)	1.4				20
Cn1c(=O)c2c(nnn2C2CCCCC2)n(C)c1=O	23	8.4	0.36		
CCCn1c(=O)c2c(nnn2C2CCCC2)n(CCC)c1=O	0.34	10	29		

Continued, values first:

Ki (Adenosine receptor A1 [1]) [µM]	Ki [2] [µM]	Ratio (Bos taurus)	Ki (Adenosine receptor A1 [3])	inhibition [4] [%]	SMILES
24					Cn1c(=O)c2nn(-c3ccc(Cl)cc3N)nc2n(C)c1=O
1.6	21.7	13			CCCn1c(=O)c2nn(C3CCCCC3)nc2n(CCC)c1=O
110	58	0.5			Cn1c(=O)c2nn(C3CCCC3)nc2n(C)c1=O
31	49	1.6			Cn1c(=O)c2nn(C3CC4CCC3C4)nc2n(C)c1=O (centres undefined)
1.1					CCCn1c(=O)c2c(nnn2C2CCCCC2)n(CCC)c1=O
			Not Active		Cn1c(=O)c2c(nnn2C)n(C)c1=O
114					Cn1c(=O)c2c(nnn2C2CCCCC2O)n(C)c1=O (centres undefined)
18	4.5	0.25			Cn1c(=O)c2c(nnn2C2CC3CCC2C3)n(C)c1=O (centres undefined)
11	292	26			Cn1c(=O)c2c(nnn2C2CCCC2)n(C)c1=O
